Results from paper PMC3313004 (Molecular Microbiology, 2012).

What was measured:
TcdBHIST [1] = molecular target: T1, TcdBHIST (Clostridioides difficile, UniProt P18177); experiment: AWP19 probe labeling of TcdB; format: biochemical, Clostridium difficile 10463; conditions: 1 h IP6, then AWP19 in 10-fold molar excess
TcdBHIST [2] = molecular target: T1, TcdBHIST; experiment: In vitro TcdB autoprocessing assay; format: biochemical, Clostridium difficile 10463
TcdBHV [3] = experiment: AWP19 probe labeling of TcdB; format: biochemical, Clostridium difficile BI17; conditions: 1 h IP6, then AWP19 in 10-fold molar excess
TcdBHV [4] = experiment: In vitro TcdB autoprocessing assay; format: biochemical, Clostridium difficile BI17
[5] = tested on: TcdBHV treated CHO-K1 cells; experiment: Inactivation of TcdB in cell culture; format: cell-based; conditions: TcdBHV pre-incubated with 100 µM inhibitor; 24 hrs
Outline: (§1)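 CHO-K1 cells were seeded at 1–2 × 10^4 cells/well in F12-K medium with 10% FBS. Toxin at 0.037, 0.37 or 3.7 pM was preincubated for 30 min in F12-K medium with 100 µM of the CPD inhibitor Ac-GSL-AOMK, then added to wells in triplicate. Cells were kept 24 h at 37°C, 6% CO₂, and viability was read by CCK-8.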

[6] = tested on: TcdBHIST treated CHO-K1 cells; experiment: Inactivation of TcdB in cell culture; format: cell-based; conditions: TcdBHIST pre-incubated with 100 µM inhibitor; 24 hrs
Outline: as §1

TcdBHIST [7] = molecular target: T1, TcdBHIST
TcdBHV [8] = experiment: In vitro inhibition of IP6-induced processing with Ac-GSL-AOMK; format: biochemical, Clostridium difficile BI17
[9] = up to 100 µM inhibitor, 25 µM IP6, 3 independent experiments

T1 sequence (P18177 whole entry): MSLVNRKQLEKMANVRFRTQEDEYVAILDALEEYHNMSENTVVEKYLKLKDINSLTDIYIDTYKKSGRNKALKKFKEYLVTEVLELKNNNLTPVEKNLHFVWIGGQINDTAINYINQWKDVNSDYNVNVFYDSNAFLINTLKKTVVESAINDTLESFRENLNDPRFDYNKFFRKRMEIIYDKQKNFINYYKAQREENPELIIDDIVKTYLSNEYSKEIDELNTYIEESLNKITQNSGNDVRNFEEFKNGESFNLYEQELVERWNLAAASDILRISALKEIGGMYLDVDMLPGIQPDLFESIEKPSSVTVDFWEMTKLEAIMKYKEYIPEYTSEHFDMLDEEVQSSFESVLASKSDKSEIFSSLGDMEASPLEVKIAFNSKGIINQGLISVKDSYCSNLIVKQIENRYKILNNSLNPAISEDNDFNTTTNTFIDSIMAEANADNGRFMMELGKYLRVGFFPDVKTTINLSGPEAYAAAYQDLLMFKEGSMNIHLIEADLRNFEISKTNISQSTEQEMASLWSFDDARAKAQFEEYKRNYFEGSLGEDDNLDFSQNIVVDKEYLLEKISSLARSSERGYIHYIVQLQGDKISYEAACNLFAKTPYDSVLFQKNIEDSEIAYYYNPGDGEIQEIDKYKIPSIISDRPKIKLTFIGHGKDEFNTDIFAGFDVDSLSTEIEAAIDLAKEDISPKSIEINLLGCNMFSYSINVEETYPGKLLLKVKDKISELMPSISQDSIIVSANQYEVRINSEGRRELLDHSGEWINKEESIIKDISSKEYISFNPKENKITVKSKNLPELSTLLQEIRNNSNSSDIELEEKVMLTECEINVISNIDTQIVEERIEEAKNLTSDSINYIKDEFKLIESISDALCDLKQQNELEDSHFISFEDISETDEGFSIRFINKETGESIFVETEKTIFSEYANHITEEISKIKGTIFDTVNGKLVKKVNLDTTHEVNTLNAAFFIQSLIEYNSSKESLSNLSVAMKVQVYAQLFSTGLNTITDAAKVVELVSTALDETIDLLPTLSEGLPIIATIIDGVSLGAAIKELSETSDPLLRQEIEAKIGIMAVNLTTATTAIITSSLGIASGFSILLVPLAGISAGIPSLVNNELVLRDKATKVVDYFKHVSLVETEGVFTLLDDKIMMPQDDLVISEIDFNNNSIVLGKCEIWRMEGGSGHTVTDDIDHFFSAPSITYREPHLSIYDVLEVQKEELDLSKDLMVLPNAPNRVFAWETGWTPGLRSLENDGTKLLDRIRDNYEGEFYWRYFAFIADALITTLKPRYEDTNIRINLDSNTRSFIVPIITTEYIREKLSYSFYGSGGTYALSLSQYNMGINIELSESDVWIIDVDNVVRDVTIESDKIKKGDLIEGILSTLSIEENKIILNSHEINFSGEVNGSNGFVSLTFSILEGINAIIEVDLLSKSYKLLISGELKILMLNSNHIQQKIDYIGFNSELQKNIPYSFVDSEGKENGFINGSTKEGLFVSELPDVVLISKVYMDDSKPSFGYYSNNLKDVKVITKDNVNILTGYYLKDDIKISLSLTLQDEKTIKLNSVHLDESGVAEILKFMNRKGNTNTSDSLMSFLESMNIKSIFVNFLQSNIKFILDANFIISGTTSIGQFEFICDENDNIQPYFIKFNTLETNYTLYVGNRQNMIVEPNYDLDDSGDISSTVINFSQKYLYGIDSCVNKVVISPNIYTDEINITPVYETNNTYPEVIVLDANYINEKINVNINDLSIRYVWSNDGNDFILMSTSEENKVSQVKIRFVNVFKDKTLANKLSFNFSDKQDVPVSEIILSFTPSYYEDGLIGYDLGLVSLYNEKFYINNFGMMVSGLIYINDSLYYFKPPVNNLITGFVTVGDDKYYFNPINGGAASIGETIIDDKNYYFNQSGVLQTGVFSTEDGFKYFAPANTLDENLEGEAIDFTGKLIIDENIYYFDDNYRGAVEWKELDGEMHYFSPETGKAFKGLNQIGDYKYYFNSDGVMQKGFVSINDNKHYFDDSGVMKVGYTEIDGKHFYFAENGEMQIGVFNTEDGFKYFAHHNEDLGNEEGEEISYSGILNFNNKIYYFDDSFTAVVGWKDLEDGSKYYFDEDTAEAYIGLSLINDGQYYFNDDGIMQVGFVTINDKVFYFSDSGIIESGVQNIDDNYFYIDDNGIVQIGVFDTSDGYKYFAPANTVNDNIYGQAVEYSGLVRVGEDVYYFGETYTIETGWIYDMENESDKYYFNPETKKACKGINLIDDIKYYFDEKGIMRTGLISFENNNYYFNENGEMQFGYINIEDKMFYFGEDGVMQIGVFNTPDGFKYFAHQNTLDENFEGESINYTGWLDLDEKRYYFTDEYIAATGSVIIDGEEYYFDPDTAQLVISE

O=P(O)(O)OC1C(OP(=O)(O)O)C(OP(=O)(O)O)C(OP(=O)(O)O)C(OP(=O)(O)O)C1OP(=O)(O)O (centres unmarked) [IP6, inositol hexakisphosphate]
IP6 concentration at which AWP19-labeled toxin could be detected (TcdBHIST [1]): 5 µM
time to half-maximal level of proteolysis (TcdBHIST [2]; 100 µM IP6): ≤ 2 min
maximal processing (TcdBHIST [2]; 100 µM IP6, up to 60 min): under 60%
IP6 concentration at which AWP19-labeled toxin could be detected (TcdBHV [3]): 5 µM
time to half-maximal level of proteolysis (TcdBHV [4]; 100 µM IP6): ≤ 2 min
percent cleavage (autoprocessing) (TcdBHV [4]; 100 µM IP6, within the first hour): ~80%

O[C@@H](CS)[C@@H](O)CS (racemic) [DTT, Dithiothreitol]
activation of processing (TcdBHIST [2]; 5 mM DTT, 90 min time-course): just slightly above the level of detection
time to maximum activation (TcdBHV [4]; 5 mM DTT in place of IP6): approximately 1 h
time to activation of processing (TcdBHV [4]; 5 mM DTT in place of IP6, 90 min time-course): ≤ 15 min

Ac-GSL-AOMK
protection of CHO cells from toxin [5]: not as functional
protection of CHO cells from toxin [6]: provided protection
concentration at which inhibition of IP6-induced processing was detectable (TcdBHIST [7]; 25 µM IP6): around 12.5 µM
effect of inhibitor without IP6 (TcdBHIST [7]; no IP6 (data not shown)): no effect
percent of proteolysis blocked (TcdBHIST [7]; [9]): ~100%
concentration at which inhibition of IP6-induced processing was detectable (TcdBHV [8]; 25 µM IP6): around 12.5 µM
effect of inhibitor without IP6 (TcdBHV [8]; no IP6 (data not shown)): no effect
maximum percent inhibition of processing (TcdBHV [8]; [9]): around 60%
